Experimental data taken from ChEMBL document CHEMBL3627695, “1-Benzyl-2-methyl-3-indolylmethylene barbituric acid derivatives: Anti-cancer agents that target nucleophosmin 1 (NPM1)” (Bioorg Med Chem, 2015).
Calls of active or inactive are those of the source. The calls are words filed in the database; no cut-off is given here.

What was measured:
CCRF-CEM = test: Anticancer activity against human CCRF-CEM cells after 48 hrs by sulforhodamine B assay; assay type: functional
How it was run: (§1)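 NCI-60 human tumour cell line panel. Compounds dissolved in DMSO/H2O and tested at five 10-fold dilutions (10⁻⁴ M to 10⁻⁸ M) for 48 hr. GI50 is the molar concentration giving 50% reduction in net cell growth relative to cell numbers on day 0.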

HL-60(TB) = test: Anticancer activity against human HL-60(TB) cells after 48 hrs by sulforhodamine B assay; assay type: functional; conditions: HL-60, 48 h; how it was run: as §1
K562 = test: Anticancer activity against human K562 cells after 48 hrs by sulforhodamine B assay; assay type: functional; conditions: K562, 48 h; how it was run: as §1
[1] = Anticancer activity against human MOLT4 cells after 48 hrs by sulforhodamine B assay; assay type: functional; conditions: MOLT-4, 48 h; how it was run: as §1
[2] = Anticancer activity against human RPMI8226 cells after 48 hrs by sulforhodamine B assay; assay type: functional; conditions: RPMI-8226, 48 h; how it was run: as §1
SR = test: Anticancer activity against human SR cells after 48 hrs by sulforhodamine B assay; assay type: functional
How it was run: (§2)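 NCI-60 panel protocol. Compounds were dissolved in DMSO/H2O and tested at five 10-fold concentrations (10⁻⁴ to 10⁻⁸ M) with 48 hr incubation. GI50 is the molar concentration giving a 50% reduction in net cell growth relative to cell numbers on day 0.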

A549 = test: Anticancer activity against human A549/ATCC cells after 48 hrs by sulforhodamine B assay; assay type: functional; conditions: A549, 48 h; how it was run: as §1
HOP-62 = test: Anticancer activity against human HOP62 cells after 48 hrs by sulforhodamine B assay; assay type: functional; conditions: HOP-62, 48 h; how it was run: as §1
[3] = Anticancer activity against human HOP92 cells after 48 hrs by sulforhodamine B assay; assay type: functional; conditions: HOP-92, 48 h; how it was run: as §1
NCI-H226 = test: Anticancer activity against human NCI-H226 cells after 48 hrs by sulforhodamine B assay; assay type: functional; conditions: NCI-H226, 48 h; how it was run: as §1
NCI-H322M = test: Anticancer activity against human NCI-H322M cells after 48 hrs by sulforhodamine B assay; assay type: functional; how it was run: as §1
NCI-H460 = test: Anticancer activity against human NCI-H460 cells after 48 hrs by sulforhodamine B assay; assay type: functional; conditions: NCI-H460, 48 h; how it was run: as §1
NCI-H522 = test: Anticancer activity against human NCI-H522 cells after 48 hrs by sulforhodamine B assay; assay type: functional; conditions: NCI-H522, 48 h; how it was run: as §1
[4] = Anticancer activity against human COLO205 cells after 48 hrs by sulforhodamine B assay; assay type: functional; conditions: COLO 205, 48 h; how it was run: as §1
[5] = Anticancer activity against human HCC2998 cells after 48 hrs by sulforhodamine B assay; assay type: functional; conditions: HCC 2998, 48 h; how it was run: as §1
HCT-116 = test: Anticancer activity against human HCT116 cells after 48 hrs by sulforhodamine B assay; assay type: functional; conditions: HCT-116, 48 h; how it was run: as §1
HCT-15 = test: Anticancer activity against human HCT15 cells after 48 hrs by sulforhodamine B assay; assay type: functional; conditions: HCT-15, 48 h; how it was run: as §1
HT-29 = test: Anticancer activity against human HT-29 cells after 48 hrs by sulforhodamine B assay; assay type: functional; conditions: HT-29, 48 h; how it was run: as §1
KM12 = test: Anticancer activity against human KM12 cells after 48 hrs by sulforhodamine B assay; assay type: functional; conditions: KM12, 48 h; how it was run: as §1
SW-620 = test: Anticancer activity against human SW620 cells after 48 hrs by sulforhodamine B assay; assay type: functional; conditions: SW-620, 48 h; how it was run: as §2
SF-268 = test: Anticancer activity against human SF268 cells after 48 hrs by sulforhodamine B assay; assay type: functional; conditions: SF-268, 48 h; how it was run: as §1
[6] = Anticancer activity against human SF295 cells after 48 hrs by sulforhodamine B assay; assay type: functional; conditions: SF-295, 48 h; how it was run: as §1
[7] = Anticancer activity against human SF539 cells after 48 hrs by sulforhodamine B assay; assay type: functional; conditions: SF-539, 48 h; how it was run: as §1
SNB-19 = test: Anticancer activity against human SNB19 cells after 48 hrs by sulforhodamine B assay; assay type: functional; conditions: SNB-19, 48 h; how it was run: as §1
SNB-75 = test: Anticancer activity against human SNB75 cells after 48 hrs by sulforhodamine B assay; assay type: functional; conditions: SNB-75, 48 h; how it was run: as §1
U-251 = test: Anticancer activity against human U251 cells after 48 hrs by sulforhodamine B assay; assay type: functional; conditions: U-251, 48 h; how it was run: as §2
[8] = Anticancer activity against human LOXIMVI cells after 48 hrs by sulforhodamine B assay; assay type: functional; conditions: LOX IMVI; how it was run: as §1
Malme-3M = test: Anticancer activity against human MALME-3M cells after 48 hrs by sulforhodamine B assay; assay type: functional; how it was run: as §1
M14 = test: Anticancer activity against human M14 cells after 48 hrs by sulforhodamine B assay; assay type: functional; conditions: M14, 48 h; how it was run: as §1
MDA-MB-435 = test: Anticancer activity against human MDA-MB-435 cells after 48 hrs by sulforhodamine B assay; assay type: functional; conditions: MDA-MB-435, 48 h; how it was run: as §1
SK-MEL-2 = test: Anticancer activity against human SK-MEL-2 cells after 48 hrs by sulforhodamine B assay; assay type: functional; conditions: SK-MEL-2, 48 h; how it was run: as §1
SK-MEL-28 = test: Anticancer activity against human SK-MEL-28 cells after 48 hrs by sulforhodamine B assay; assay type: functional; conditions: SK-MEL-28, 48 h; how it was run: as §1
SK-MEL-5 = test: Anticancer activity against human SK-MEL-5 cells after 48 hrs by sulforhodamine B assay; assay type: functional; conditions: SK-MEL-5, 48 h; how it was run: as §1
UACC-257 = test: Anticancer activity against human UACC257 cells after 48 hrs by sulforhodamine B assay; assay type: functional; conditions: UACC-257, 48 h; how it was run: as §2
IGROV-1 = test: Anticancer activity against human IGROV1 cells after 48 hrs by sulforhodamine B assay; assay type: functional; conditions: IGROV-1, 48 h; how it was run: as §1
OVCAR-3 = test: Anticancer activity against human OVCAR3 cells after 48 hrs by sulforhodamine B assay; assay type: functional; conditions: OVCAR-3, 48 h; how it was run: as §1
OVCAR-4 = test: Anticancer activity against human OVCAR4 cells after 48 hrs by sulforhodamine B assay; assay type: functional; conditions: OVCAR-4, 48 h; how it was run: as §1
OVCAR-5 = test: Anticancer activity against human OVCAR5 cells after 48 hrs by sulforhodamine B assay; assay type: functional; conditions: OVCAR-5, 48 h; how it was run: as §1
OVCAR-8 = test: Anticancer activity against human OVCAR8 cells after 48 hrs by sulforhodamine B assay; assay type: functional; conditions: OVCAR-8, 48 h; how it was run: as §1
[9] = Anticancer activity against human NCI-ADR-RES cells after 48 hrs by sulforhodamine B assay; assay type: functional; how it was run: as §1
SK-OV-3 = test: Anticancer activity against human SKOV3 cells after 48 hrs by sulforhodamine B assay; assay type: functional; conditions: SK-OV-3, 48 h; how it was run: as §1
786-0 = test: Anticancer activity against human 786-0 cells after 48 hrs by sulforhodamine B assay; assay type: functional; conditions: 786-0, 48 h; how it was run: as §1
A498 = test: Anticancer activity against human A498 cells after 48 hrs by sulforhodamine B assay; assay type: functional; conditions: A498, 48 h; how it was run: as §1
ACHN = test: Anticancer activity against human ACHN cells after 48 hrs by sulforhodamine B assay; assay type: functional; how it was run: as §1
CAKI-1 = test: Anticancer activity against human Caki1 cells after 48 hrs by sulforhodamine B assay; assay type: functional; conditions: CAKI-1, 48 h; how it was run: as §1
[10] = Anticancer activity against human RXF393 cells after 48 hrs by sulforhodamine B assay; assay type: functional; conditions: RXF 393, 48 h; how it was run: as §1
SN12C = test: Anticancer activity against human SN12C cells after 48 hrs by sulforhodamine B assay; assay type: functional; how it was run: as §1
TK-10 = test: Anticancer activity against human TK10 cells after 48 hrs by sulforhodamine B assay; assay type: functional; conditions: TK-10, 48 h; how it was run: as §2
UO-31 = test: Anticancer activity against human UO31 cells after 48 hrs by sulforhodamine B assay; assay type: functional; conditions: UO-31, 48 h; how it was run: as §2
DU-145 = test: Anticancer activity against human DU145 cells after 48 hrs by sulforhodamine B assay; assay type: functional; conditions: DU-145, 48 h; how it was run: as §1
MCF7 = test: Anticancer activity against human MCF7 cells after 48 hrs by sulforhodamine B assay; assay type: functional; conditions: MCF7, 48 h; how it was run: as §1
MDA-MB-231 = test: Anticancer activity against human MDA-MB-231 cells after 48 hrs by sulforhodamine B assay; assay type: functional; conditions: MDA-MB-231, 48 h; how it was run: as §1
[11] = Anticancer activity against human Hs 578T cells after 48 hrs by sulforhodamine B assay; assay type: functional; how it was run: as §1
BT-549 = test: Anticancer activity against human BT549 cells after 48 hrs by sulforhodamine B assay; assay type: functional; conditions: BT-549, 48 h; how it was run: as §1
T47D = test: Anticancer activity against human T47D cells after 48 hrs by sulforhodamine B assay; assay type: functional; how it was run: as §2
MDA-MB-468 = test: Anticancer activity against human MDA-MB-468 cells after 48 hrs by sulforhodamine B assay; assay type: functional; conditions: MDA-MB-468, 48 h; how it was run: as §1
[12] = (§3) Anticancer activity against human OCI-AML3 cells expressing mutant NPM1 assessed as apoptosis for 48 hrs by annexin-V and TO-PRO3 staining based flow cytometry; assay type: functional, cell-based; conditions: OCI-AML-3, 48 h
How it was run: (§4)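 OCI-AML3 cells (NPM1c+) in logarithmic growth, passaged 2–3 times weekly. Cells were exposed to the indicated compound concentrations for 48 hr, then stained with annexin V and TO-PRO 3. Percent apoptotic cells was read by flow cytometry. AP50 is the concentration at which 50% of cells undergo apoptosis.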

OCI-AML-3 = test: as §3; assay type: functional, cell-based; how it was run: as §4

Cc1c(C=C2C(=O)NC(=S)NC2=O)c2ccccc2n1Cc1ccccc1
GI50 (CCRF-CEM): 590 nM
GI50 (HL-60(TB)): 290 nM
GI50 (K562): 1260 nM
GI50 [1]: 1710 nM
GI50 [2]: 350 nM
GI50 (SR): 340 nM
GI50 (A549): 1850 nM
GI50 (HOP-62): 1090 nM
GI50 [3]: 400 nM
GI50 (NCI-H226): 1880 nM
GI50 (NCI-H322M): 1630 nM
GI50 (NCI-H460): 980 nM
GI50 (NCI-H522): 1850 nM
GI50 [4]: 1330 nM
GI50 [5]: 1180 nM
GI50 (HCT-116): 890 nM
GI50 (HCT-15): 1300 nM
GI50 (HT-29): 1370 nM
GI50 (KM12): 950 nM
GI50 (SW-620): 1240 nM
GI50 (SF-268): 1260 nM
GI50 [6]: 930 nM
GI50 [7]: 1140 nM
GI50 (SNB-19): 1310 nM
GI50 (SNB-75): 1510 nM
GI50 (U-251): 1160 nM
GI50 [8]: 530 nM
GI50 (Malme-3M): 2310 nM
GI50 (M14): 1400 nM
GI50 (MDA-MB-435): 1150 nM
GI50 (SK-MEL-2): 2080 nM
GI50 (SK-MEL-28): 1660 nM
GI50 (SK-MEL-5): 1370 nM
GI50 (UACC-257): 1410 nM
GI50 (IGROV-1): 970 nM
GI50 (OVCAR-3): 1180 nM
GI50 (OVCAR-4): 1240 nM
GI50 (OVCAR-5): 1750 nM
GI50 (OVCAR-8): 1130 nM
GI50 [9]: 1890 nM
GI50 (SK-OV-3): 1890 nM
GI50 (786-0): 1580 nM
GI50 (A498): 1560 nM
GI50 (ACHN): 1370 nM
GI50 (CAKI-1): 1570 nM
GI50 [10]: 1230 nM
GI50 (SN12C): 1150 nM
GI50 (TK-10): 1470 nM
GI50 (UO-31): 880 nM
GI50 (DU-145): 1310 nM
GI50 (MCF7): 700 nM
GI50 (MDA-MB-231): 1340 nM
GI50 [11]: 510 nM
GI50 (BT-549): 1600 nM
GI50 (T47D): 1900 nM
GI50 (MDA-MB-468): 510 nM
AC50 [12]: 3310 nM

COC(=O)c1ccc(Cn2c(C)c(C=C3C(=O)NC(=O)NC3=O)c3ccccc32)cc1
Activity (OCI-AML-3): inactive
